Data taken from ChEMBL document CHEMBL1287652, “QSAR modeling, synthesis and bioassay of diverse leukemia RPMI-8226 cell line active agents” (2010).

Columns and labels:
Format in all cases: functional
[1] = system: HT-29; test: Antitumor activity against human HT-29 cells after 48 hrs by sulforhodamine B assay; details: HT-29, 48 h
Procedure, shortened: (§1)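 Cells were grown in RPMI-1640 with 5% FBS and 2 mM L-glutamine, plated at 5000–40,000 cells/well, and preincubated for 24 h. A time-zero plate was TCA-fixed. Compounds were added from DMSO stock at five concentrations for 48 h at 37 °C. Cells were fixed with TCA (adherent 10%, suspension 16%) and stained with SRB, and A515 was read. GI50 and TGI were calculated from Tz, control and test absorbances.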

[2] = system: DU-145; test: Antitumor activity against human DU145 cells after 48 hrs by sulforhodamine B assay; details: DU-145, 48 h; procedure, shortened: as §1
[3] = system: KM12; test: Antitumor activity against human KM12 cells after 48 hrs by sulforhodamine B assay; details: KM12, 48 h; procedure, shortened: as §1
[4] = system: SNB-75; test: Antitumor activity against human SNB75 cells after 48 hrs by sulforhodamine B assay; details: SNB-75, 48 h
Procedure, shortened: (§2)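 Cells were cultured in RPMI-1640 (5% FBS, 2 mM L-glutamine), pre-incubated for 24 h with time-zero plates TCA-fixed, then exposed for 48 h to five serial dilutions. The SRB read-out at 515 nm used time-zero, control and test absorbances. GI50 solves [(Ti−Tz)/(C−Tz)]×100 = 50 (net protein increase). TGI is the concentration giving 100% growth inhibition.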

[5] = system: NCI-H460; test: Antitumor activity against human NCI-H460 cells after 48 hrs by sulforhodamine B assay; details: NCI-H460, 48 h; procedure, shortened: as §2
[6] = Antitumor activity against human Hs 578T cells after 48 hrs by sulforhodamine B assay; procedure, shortened: as §1
[7] = system: MCF7; test: Antitumor activity against human MCF7 cells after 48 hrs by sulforhodamine B assay; details: MCF7, 48 h; procedure, shortened: as §1
[8] = system: COLO 205; test: Antitumor activity against human COLO205 cells after 48 hrs by sulforhodamine B assay; details: COLO 205, 48 h; procedure, shortened: as §1
[9] = system: SK-OV-3; test: Antitumor activity against human SKOV3 cells after 48 hrs by sulforhodamine B assay; details: SK-OV-3, 48 h; procedure, shortened: as §2
[10] = system: A498; test: Antitumor activity against human A498 cells after 48 hrs by sulforhodamine B assay; details: A498, 48 h; procedure, shortened: as §1
[11] = system: HL-60(TB); test: Antitumor activity against human HL-60(TB) cells after 48 hrs by sulforhodamine B assay; details: HL-60, 48 h
Procedure, shortened: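 NCI panel screen. Cells were grown in RPMI-1640 with 5% FBS and 2 mM L-glutamine, seeded at 5000–40,000 cells/well depending on doubling time, and preincubated 24 h at 37 °C in 5% CO2. Compound was diluted from a DMSO concentrate to five levels and given for 48 h. Settled cells were fixed with TCA (final 16%), stained with 0.4% SRB, and read at 515 nm. GI50 was taken from [(Ti−Tz)/(C−Tz)]×100 = 50.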

[12] = system: UACC-62; test: Antitumor activity against human UACC62 cells after 48 hrs by sulforhodamine B assay; details: UACC-62, 48 h
Procedure, shortened: (§3)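 Cells grown in RPMI-1640 with 5% FBS and 2 mM glutamine, plated and preincubated 24 h; time-zero plates TCA-fixed. Five-level serial dilutions added, 48 h at 37 °C. TCA fixation, SRB staining, absorbance 515 nm. GI50 derived from [(Ti−Tz)/(C−Tz)]×100 = 50; TGI is concentration giving 100% growth inhibition.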

[13] = system: OVCAR-4; test: Antitumor activity against human OVCAR4 cells after 48 hrs by sulforhodamine B assay; details: OVCAR-4, 48 h; procedure, shortened: as §2
[14] = system: NCI/ADR-RES; test: Antitumor activity against human NCI/ADR-RES cells after 48 hrs by sulforhodamine B assay; procedure, shortened: as §2
[15] = system: NCI-H322M; test: Antitumor activity against human NCI-H322M cells after 48 hrs by sulforhodamine B assay; procedure, shortened: as §2
[16] = system: PC-3; test: Antitumor activity against human PC3 cells after 48 hrs by sulforhodamine B assay; details: PC-3, 48 h; procedure, shortened: as §2
[17] = system: SK-MEL-5; test: Antitumor activity against human SK-MEL-5 cells after 48 hrs by sulforhodamine B assay; details: SK-MEL-5, 48 h; procedure, shortened: as §2
[18] = system: BT-549; test: Antitumor activity against human BT549 cells after 48 hrs by sulforhodamine B assay; details: BT-549, 48 h; procedure, shortened: as §1
[19] = system: LOX IMVI; test: Antitumor activity against human LOXIMVI cells after 48 hrs by sulforhodamine B assay; procedure, shortened: as §1
[20] = system: UACC-257; test: Antitumor activity against human UACC257 cells after 48 hrs by sulforhodamine B assay; details: UACC-257, 48 h; procedure, shortened: as §3
[21] = system: RXF 393; test: Antitumor activity against human RXF393 cells after 48 hrs by sulforhodamine B assay; details: RXF 393, 48 h; procedure, shortened: as §2
[22] = system: NCI-H226; test: Antitumor activity against human NCI-H226 cells after 48 hrs by sulforhodamine B assay; details: NCI-H226, 48 h; procedure, shortened: as §2
[23] = system: HCT-15; test: Antitumor activity against human HCT15 cells after 48 hrs by sulforhodamine B assay; details: HCT-15, 48 h; procedure, shortened: as §1
[24] = system: NCI-H522; test: Antitumor activity against human NCI-H522 cells after 48 hrs by sulforhodamine B assay; details: NCI-H522, 48 h; procedure, shortened: as §2
[25] = system: CAKI-1; test: Antitumor activity against human Caki1 cells after 48 hrs by sulforhodamine B assay; details: CAKI-1, 48 h; procedure, shortened: as §1
[26] = system: MDA-MB-435; test: Antitumor activity against human MDA-MB-435 cells after 48 hrs by sulforhodamine B assay; details: MDA-MB-435, 48 h; procedure, shortened: as §1
[27] = system: NCI-H23; test: Antitumor activity against human NCI-H23 cells after 48 hrs by sulforhodamine B assay; details: NCI-H23, 48 h; procedure, shortened: as §2
[28] = system: HOP-92; test: Antitumor activity against human HOP92 cells after 48 hrs by sulforhodamine B assay; details: HOP-92, 48 h; procedure, shortened: as §1
[29] = system: ACHN; test: Antitumor activity against human ACHN cells after 48 hrs by sulforhodamine B assay; procedure, shortened: as §1
[30] = system: SNB-19; test: Antitumor activity against human SNB19 cells after 48 hrs by sulforhodamine B assay; details: SNB-19, 48 h; procedure, shortened: as §2
[31] = system: 786-0; test: Antitumor activity against human 786-0 cells after 48 hrs by sulforhodamine B assay; details: 786-0, 48 h; procedure, shortened: as §1

Work on `COc1ccc(NC(=O)Nc2ccccc2OCCCOc2ccccc2NC(=O)Nc2ccc(OC)cc2)cc1` yielded a GI50 [1] greater than 100 µM, a TGI [1] greater than 100 µM and a GI50 [2] greater than 100 µM. The TGI [2] was greater than 100 µM, the GI50 [3] was greater than 100 µM and the TGI [3] was greater than 100 µM. It also gave a GI50 [4] of 1.5 µM, a TGI [4] of 5.3 µM and a GI50 [5] greater than 100 µM. It also gave a TGI [5] greater than 100 µM, a GI50 [6] greater than 100 µM and a TGI [6] greater than 100 µM. For the same compound, the GI50 [7] was greater than 100 µM, the TGI [7] was greater than 100 µM and the GI50 [8] was 14.3 µM. It also gave a TGI [8] greater than 100 µM, a GI50 [9] of 5 µM and a TGI [9] greater than 100 µM. The GI50 [10] was 16 µM, the TGI [10] was 72.9 µM and the GI50 [11] was 26.7 µM. It also gave a TGI [11] of 68 µM, a GI50 [12] greater than 100 µM and a TGI [12] greater than 100 µM. For the same compound, the GI50 [13] was greater than 100 µM, the TGI [13] was greater than 100 µM and the GI50 [14] was greater than 100 µM. For the same compound, the TGI [14] was greater than 100 µM, the GI50 [15] was greater than 100 µM and the TGI [15] was greater than 100 µM. The GI50 [16] was greater than 100 µM, the TGI [16] was greater than 100 µM and the GI50 [17] was greater than 100 µM. It also gave a TGI [17] greater than 100 µM, a GI50 [18] of 1.5 µM and a TGI [18] of 29.2 µM. For the same compound, the GI50 [19] was greater than 100 µM, the TGI [19] was greater than 100 µM and the GI50 [20] was greater than 100 µM. For the same compound, the TGI [20] was greater than 100 µM, the TGI [21] was greater than 100 µM and the GI50 [22] was greater than 100 µM. The TGI [22] was greater than 100 µM, the GI50 [23] was greater than 100 µM and the TGI [23] was greater than 100 µM. It also gave a GI50 [24] greater than 100 µM, a TGI [24] greater than 100 µM and a GI50 [25] greater than 100 µM. The TGI [25] was greater than 100 µM, the GI50 [26] was greater than 100 µM and the TGI [26] was greater than 100 µM. The GI50 [27] was 12.4 µM, the TGI [27] was greater than 100 µM and the GI50 [28] was 2.7 µM. It also gave a TGI [28] of 8.6 µM, a GI50 [29] greater than 100 µM and a TGI [29] greater than 100 µM. It also gave a GI50 [30] of 4.3 µM, a TGI [30] of 26.1 µM and a TGI [31] greater than 100 µM.
